Source: PubChem (The Scripps Research Institute Molecular Screening Center)
STAT1 inh: reduces IFN-gamma driven STAT1 reporter signal | NIH 3T3 STAT1-luciferase reporter, luminescence | inhibition, % at 5.5 µM | 0.35% of 200,000 active | AID 920;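 active = inhibition above a set limit, the mean inhibition across all tested compounds plus 3 SD, cut at about 34% in these data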;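 also: 0% = IFN-gamma with DMSO and 100% = IFN-gamma with 300 µM nifuroxazide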
HSP90 refold inh: inhibitors of HSP90 luciferase refolding in rabbit reticulocyte lysate | AID 1789 | luciferase refolding luminescence, 3 h | inhibition, % at 5.6 µM | 0.91% of 290,000 active;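 active = inhibition above the screen-wide mean plus 3 SD, computed separately per campaign, cut at about 16% in these data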;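 also: 0% = DMSO wells and 100% = 60 µM geldanamycin wells; inhibitors lower the luminescence because luciferase stays unfolded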
STAT3 blocker: inhibitors of IL-6 induced STAT3 signaling. U3A cells, IL-6 STAT3-luciferase reporter, luminescence; host cell line lacks STAT1. inhibition, % at 5.5 µM. 0.89% of 190,000 active. AID 862;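 active = inhibition above the mean inhibition across all screened compounds plus 3 SD, cut at about 44% in these data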;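 also: 0% = DMSO only wells and 100% = 100 µM nifuroxazide control wells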
STAT3 act: increases IL-6 driven STAT3 reporter signal | U3A cells, IL-6 STAT3-luciferase reporter, luminescence; 100% = signal with IL-6 EC80 alone | activation (% of control), % at 5.6 µM | 0.91% of 190,000 active | AID 871;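 active = activation above the screen-wide mean of compound activation plus 3 SD, cut at about 130% in these data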;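 also: 0% = background luminescence of wells with medium and substrate only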
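system = STAT3-luciferase reporter U3A cells | reagent = IL-6 stimulus at 33 ng/mL final | timing = 1 h compound pre-exposure, 6 h IL-6 stimulation, 37 °C | measured by = luminescence | evaluation = % activation versus median of IL-6-stimulated wells | control set = IL-6-only wells as 100% reference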
HSP90 inh confirm: confirmation of HSP90 inhibitors; AID 1846; inhibition, % at 5.9 µM; 64% of 2,300 active; shares compounds with HSP90 refold inh; rabbit reticulocyte lysate, luciferase refolding luminescence, 3 h; in the data active = inhibition above about 18%;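 also: 0% = vehicle wells and 100% = reference inhibitor wells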
FLuc counter: blocks native firefly luciferase in HSP90 counter-screen | purified native firefly luciferase, luminescence | inhibition, % at 5.9 µM | AID 1847 | shares compounds with HSP90 refold inh | 48% of 2,300 active;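 active = inhibition above the mean inhibition of all tested sample wells plus 3 SD, cut at about 10% in these data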;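 also: 0% = DMSO with luciferase and 100% = wells lacking luciferase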
Target sequence (P08659 whole entry, looked up): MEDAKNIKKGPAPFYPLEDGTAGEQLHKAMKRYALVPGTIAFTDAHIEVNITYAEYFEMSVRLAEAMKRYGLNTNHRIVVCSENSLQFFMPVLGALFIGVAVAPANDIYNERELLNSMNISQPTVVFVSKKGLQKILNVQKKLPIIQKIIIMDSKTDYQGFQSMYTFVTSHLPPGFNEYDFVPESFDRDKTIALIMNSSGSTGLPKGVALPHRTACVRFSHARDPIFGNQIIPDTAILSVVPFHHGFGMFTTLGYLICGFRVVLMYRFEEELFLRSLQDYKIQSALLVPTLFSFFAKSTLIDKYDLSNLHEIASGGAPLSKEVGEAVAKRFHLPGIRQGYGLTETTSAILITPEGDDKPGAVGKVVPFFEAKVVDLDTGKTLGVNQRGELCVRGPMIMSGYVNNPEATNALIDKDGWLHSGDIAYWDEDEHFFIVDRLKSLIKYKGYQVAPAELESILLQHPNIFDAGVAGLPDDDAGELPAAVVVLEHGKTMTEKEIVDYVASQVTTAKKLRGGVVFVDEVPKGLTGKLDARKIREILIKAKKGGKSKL
An asterisk follows results filed as active; . = no result given. Compounds with a hit are over-represented: about 2% of the library has one in this group of screens.

SMILES | STAT1 inh | HSP90 refold inh | STAT3 blocker | STAT3 act | HSP90 inh confirm | FLuc counter
CCCCNC(=S)N/N=C/c1cccc(OCC)c1O | . | -4 | . | . | . | .
O=C1CCC(C(=O)N2CCc3c(Cl)cccc3C2)CN1CCCN1CCOCC1 (configuration not stated) | . | -5 | . | . | . | .
CC(C)(C)c1ccc(NC(=O)c2ccsc2)cc1 | . | 24* | . | . | 39* | 27*
COc1ccc(Cc2nc3ccc(C(=O)N4CCN(C)C(C)C4)cc3o2)cc1OC (configuration not stated) | . | -2 | . | . | . | .
CCN(CC)S(=O)(=O)N1CCC(C(=O)NCc2ccco2)CC1 | 2 | 0 | 11 | 100 | . | .
CCCCn1c(N)c(N(CC)C(=O)c2ccc([N+](=O)[O-])c(C)c2)c(=O)[nH]c1=O | . | 2 | . | . | . | .
O=C(Nc1ccc2c(c1)CCC2)C1CCN(c2c3c(nc4ncnn24)CCC3)CC1 | 28 | 2 | 24 | 81 | . | .
Cc1ccc(NC(=S)NC(=O)C2CC2)c(C)c1 | . | 31* | . | . | -10 | -18
Cn1c(=O)n(-c2ccc(Cl)cc2)c(=O)c2c3c(sc21)COC(C)(C)C3 | 10 | 41* | 10 | 94 | -3 | -5
CC1Oc2ccccc2C=C1/C=N/Nc1ccc(C(=O)O)cc1 (configuration not stated) | . | 34* | . | . | 41* | 25*
COc1cc(CNCCO)ccc1OCCc1ccccc1 | . | 1 | . | . | . | .
CN(c1ccc(O)cc1)c1nc(-c2cccs2)cs1 | -44 | 0 | 4 | 101 | . | .
COc1ccc(C(=O)Nc2ccc3ncccc3c2)cc1 | . | 29* | . | . | 49* | 29*
CC(C)(C)c1ccc(C(=O)N2CCN(Cc3ccccc3)CC2)cc1 | . | 22* | . | . | -3 | -17
c1ccc(OCc2nc3ccccc3s2)cc1 | -45 | 17* | -6 | 109 | 25* | 8
O=C(CCCc1ccccc1)Nc1cccc(C(=O)O)c1 | 71* | 61* | 73* | 40 | 71* | 75*
CC(c1ccccc1)n1c(-c2cccs2)nc2c(c(=O)c3ccccc3n2C)c1=O (configuration not stated) | . | 25* | . | . | -1 | -12
CC(C)C1N(C(=O)CN2CCCCC2)CCN1S(=O)(=O)c1ccccc1 (configuration not stated) | 0 | -2 | -1 | 107 | . | .
CC1CCCCC12NC(=O)N(CC(=O)NCc1ccc3c(c1)OCO3)C2=O (configuration not stated) | -1 | 26* | 8 | 97 | -6 | -10
Cc1cc(C(=O)COC(=O)c2ccccc2NCCO)c(C)n1CC1CCCO1 (configuration not stated) | . | 53* | . | . | 23* | -8
N#CC1=C(N)Oc2n[nH]c(-c3ccncc3)c2C1c1ccsc1 (configuration not stated) | 15 | 17* | 6 | 98 | -1 | -7
O=C(CCN1C(=O)c2ccccc2C1=O)NCc1ccccc1 | . | 41* | . | . | 0 | -7
Cc1cc(C(=O)COC(=O)c2ccc(O)cc2)c(C)n1-c1ccccc1F | -30 | 50* | 13 | 90 | 58* | 49*
CC(C)CCNC(=O)c1ccc(NC(=O)C2=CSCCO2)cc1 | . | -3 | . | . | . | .
Cc1ccc(-n2nc3c(c2NC(=O)c2cccs2)CS(=O)(=O)C3)c(C)c1 | . | 86* | . | . | -2 | -1
SMILES | STAT1 inh | HSP90 refold inh | STAT3 blocker | STAT3 act | HSP90 inh confirm | FLuc counter
O=C(O)c1ccc(N/N=C/c2c(F)cccc2Cl)cc1 | . | 80* | . | . | 82* | 76*
O=c1n(Cc2ccccc2Cl)nc2n1-c1ccccc1SC2 | . | -3 | . | . | . | .
COc1ccc(C)cc1NC(=O)c1nn(-c2ccccc2)cc1OC | . | -1 | . | . | . | .
CCCCOc1cccc(-c2cc(C(=O)NNC(=S)NCC)c3ccccc3n2)c1 | -3 | -2 | 10 | 98 | . | .
Cc1ccc(CN2C(=O)CSC2c2ccccc2F)cc1 (configuration not stated) | . | 1 | . | . | . | .
O=C(O)c1cc(N/N=C/c2ccc3c(c2)OCO3)ccc1Cl | 19 | 47* | -16 | 122 | 83* | 54*
Cc1c(CC(=O)NCCCC(=O)O)c(=O)oc2cc3c(cc12)CCC(C)(C)O3 | . | 24* | . | . | 36* | -5
CC(C)COP(=O)(c1ccc(N(C)C)cc1)C(O)c1ccc(N(C)C)cc1 (configuration not stated) | . | 0 | . | . | . | .
CCc1ccccc1-n1c(SCC(=O)NC)nnc1-c1ccco1 | . | 2 | . | . | . | .
COc1ccc(-n2nc(C(=O)NCC(=O)NCCC3=CCCCC3)c3ccccc3c2=O)cc1OC | . | 1 | . | . | . | .
CCC(=O)N/N=C/c1ccc(-c2ccc([N+](=O)[O-])cc2)o1 | -7 | 4 | 20 | 85 | . | .
Brc1ccc(OCCN2CCOCC2)cc1 | . | -4 | . | . | . | .
Cc1ccc(C(=O)n2c(N)nc3ccccc32)cc1 | 89* | 60* | 103* | 12 | 89* | 83*
COC(=O)NCCOC(=O)N(O)c1ccc(Br)cc1 | 7 | 50* | 14 | 92 | 75* | -20
COc1cccc(-c2nc3ccc(C(=O)N4CCCC(O)C4)cc3o2)c1 (configuration not stated) | . | -2 | . | . | . | .
CCOC(=O)c1[nH]c2ccc(OC)cc2c1NC(C)=O | -4 | -2 | -2 | 105 | . | .
C[n+]1c(/C=C/c2ccc3c(c2)OCO3)ccc2ccccc21 | -18 | 32* | 14 | 94 | 54* | 55*
COc1cc2c(=O)n(Cc3ccccc3)c(=O)n(CC(=O)NCC3CCCO3)c2cc1OC (configuration not stated) | -5 | 2 | 4 | 101 | . | .
O=C(NNC1=C(C(=O)C(F)(F)F)CCC1)c1ccccc1Cl | -5 | 2 | 9 | 90 | . | .
O=C(NCc1cccs1)C1CCC(=O)N(Cc2cccc(C(F)(F)F)c2)C1 (configuration not stated) | . | 0 | . | . | . | .
CCOc1cc(C2C3=C(CCCC3=O)OC3=C2C(=O)CCC3)cc([N+](=O)[O-])c1O | -10 | 31* | 5 | 97 | -5 | -7
O=C(N/N=C/c1cc2c(cc1Br)OCO2)c1ccccn1 | . | 5 | . | . | . | .
CSCCC(C)N1CCC(Oc2ccc(C(=O)N3CCCC3)cc2)CC1 (configuration not stated) | . | 2 | . | . | . | .
C=CCc1ccc(OCCn2cccc2C=O)c(OC)c1 | -53 | 23* | 13 | 98 | 35* | -18
O=C(c1cc(=O)[nH]c2ccccc12)N1CCN(c2ccc([N+](=O)[O-])cc2)CC1 | . | 2 | . | . | . | .
SMILES | STAT1 inh | HSP90 refold inh | STAT3 blocker | STAT3 act | HSP90 inh confirm | FLuc counter
Cc1ccc(-c2nc(-c3ccccn3)no2)cc1[N+](=O)[O-] | . | 30* | . | . | 58* | 52*
COc1ccc2c(c1OC)C(=O)OC2Nc1nc(-c2cc3ccccc3oc2=O)cs1 (configuration not stated) | -92 | 64* | 24 | 80 | 14 | 2
COC(=O)c1ccc(N=Nc2c(C)[nH]n(-c3ccccc3)c2=O)cc1 | . | 26* | . | . | 30* | -4
Cc1ccc(S(=O)(=O)/N=C(\N)c2ccc(Cl)cc2)cc1 | . | -3 | . | . | . | .
Cc1ccccc1C(=O)c1cccn1CC(=O)NCc1cccc(Cl)c1 | . | -6 | . | . | . | .
O=C(Nc1ccccc1)c1ccc(-c2ccccc2Cl)o1 | -8 | -1 | -2 | 99 | . | .
O=C(C(c1ccccc1)c1ccccc1)N1CCOCC1 | -3 | 47* | 7 | 101 | -4 | -7
CCN1CCCC1CNC(=O)c1cc2c(-c3cccc(OC)c3)nn(C)c2s1 (configuration not stated) | 18 | 6 | 8 | 96 | . | .
Cc1ccc(C(=O)N2CCN(S(=O)(=O)N3CCCCCC3)CC2)cc1 | . | 2 | . | . | . | .
COC(=O)c1cn[nH]c1NC(=S)Nc1ccc(Cl)c(Cl)c1 | -49 | 37* | 28 | 77 | 44* | 44*
